In data set [1] the test system is AD293. Kind of data set: Cytotoxicity against human AD293 cells assessed as cell viability at 0.1 to 10 uM incubated for 24 hrs by MTT assay. It counts as toxicity, cell-based. The note with it: ad293, 24 h, dose 0.1-10 µM. An outline of the steps:
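AD293 cells seeded at 4 × 10^4 cells/well in DMEM with 10% FBS. Next day, compound (100 nM, 1 μM, 10 μM) or vehicle added in serum-free DMEM for 24 h, no irradiation. MTT (5 mg/mL reagent) added for 3 h at 37 °C, formazan dissolved in DMSO, absorbance read at 590 nm. Triplicate wells, four independent experiments.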
In general terms: Tetrazolium assays rely on reduction of a dye to a coloured formazan, in cell work by metabolically active cells.

Data set [2] can be described thus: Photophysical property of the compound assessed as fluorescence quantum yield. It counts as physicochemical.
Data set [3] in a line: Photosensitizing ability of the compound assessed as singlet oxygen quantum yield under 600nm monochromatic light irradiation by DPBF based assay relative to control. It counts as functional. Put shortly: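 Singlet oxygen generation followed by the decrease in DPBF absorbance under irradiation. DPBF (20–25 μm) used at 5–10-fold excess over compound (2.5–5 μm).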
The test system of data set [4] is RAW264.7. As to the kind of experiment: Effect on iNOS mRNA expression in mouse RAW264.7 cells at 100 nM preincubated with NAC followed by compound addition and measured after 30 mins under 650nm LED light irradiation by real-time PCR analysis. It counts as functional, cell-based. Put shortly:
(§1)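 RAW264.7 cells seeded at 0.3 million per 35 mm dish. Next day, pretreated with 10 mM N-acetyl-cysteine for 30 min, then given 100 nM compound and 650 nm LED light for 30 min. Total RNA taken 24 h later and reverse transcribed with random primers. SYBR real-time PCR run for 40 cycles (95/60/72 °C). Quantities calculated by the Ct method. Results given as fold change, means ± SD.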
On the technique in general: In qPCR the cycle at which signal appears reflects the starting amount.

Data set [5] has as its system RAW264.7. Kind of data set: Effect on TNF-alpha mRNA expression in mouse RAW264.7 cells at 100 nM preincubated with NAC followed by compound addition and measured after 30 mins under 650nm LED light irradiation by real-time PCR analysis. It counts as functional, cell-based. An outline of the steps:
as §1

Data set [6] in a line: Drug uptake in human A549 cells assessed as increase in intracellular fluorescence at 1 uM measured after 40 mins by confocal microscopic analysis. It counts as ADME, cell-based. The note with it: a549, 40 min. Put shortly:
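A549 cells treated with 1 μM compound. Intracellular fluorescence imaged by confocal microscopy (640 nm laser excitation, 650–750 nm band-pass) at 0 and 40 min after treatment.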

Data set [7] is described as follows: Induction of superoxide anion radical assessed as DMPO-O2 radical adduct formation under dark condition measured after 10 mins by ESR spectra analysis. It counts as functional. Put shortly: (§2)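 ESR spectra recorded with DMPO as spin trap to detect superoxide and/or hydroxyl radical adducts, before and after 10 min irradiation of compound.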
Data set [8] in a line: Induction of hydroxyl radical assessed as DMPO-OH radical adduct formation under light irradiation measured after 10 mins by ESR spectra analysis. It counts as functional. Put shortly:
as §2

Data set [9] is described as follows: Induction of hydroxyl radical assessed as DMPO-OH radical adduct formation under dark condition measured after 10 mins by ESR spectra analysis. It counts as functional. Put shortly: as §2
Data set [10] is described as follows: Drug uptake in human AD293 cells assessed as increase in red fluorescence at 10 uM measured after 40 mins by fluorescence imaging based analysis. It counts as ADME, cell-based. To be noted: ad293, 40 min.
Data set [11] relates to AD293. Kind of data set: Effect on morphological changes in human AD293 cells at 10 uM. It counts as functional, cell-based. An outline of the steps:
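AD293 cells treated with 10 μM compound, followed by LED irradiation or kept unirradiated, then morphology examined by microscopy.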

The nature of data set [12]: Induction of superoxide anion radical assessed as DMPO-O2 radical adduct formation under light irradiation measured after 10 mins by ESR spectra analysis. It counts as functional. An outline of the steps:
as §2

Data set [13] relates to AD293. Kind of data set: Effect on morphological changes in human AD293 cells stable expressing TLR7 at 10 uM pretreated with N-Acetylcysteine for 30 mins followed by compound addition and measured after 30 mins under LED light irradiation at 650 nm by microscopic analysis. It counts as functional, cell-based. Put shortly:
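TLR7-stable AD293 cells seeded at 20,000/well. After 24 h, medium switched to Opti-MEM. 1 h later, 10 mM N-acetyl-cysteine added. 30 min after that, cells given 10 μM compound and exposed to 650 nm LED for 30 min, or shielded from light as control. Cells observed by microscope 24 h after drug treatment.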

Data set [14] in a line: Thermal stability of compound in DMSO-d6 at 37.5 degree C measured after 2 days by 1H NMR spectroscopy analysis relative to control. It counts as physicochemical. The note with it: 48 h; time 2 day. An outline of the steps: (§3)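 Compound in DMSO-d6 followed by 1H NMR. Degradation taken from the intensity of three signals (one resiquimod, one BODIPY, and the linkage NH), each relative to the DMSO-d6 internal standard, and the three averaged.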

The nature of data set [15]: Photorelease activity of the compound in DMSO-d6 measured after 10 hrs under 660nm 400mW LED light by 1H NMR spectroscopy analysis relative to control. It counts as ADME.
Data set [16] can be described thus: Photorelease activity of the compound in aqueous solution at 30 uM measured upto 200 mins under dark condition by 1H NMR spectroscopy analysis. It counts as ADME. To be noted: buffer, 3.333 h.
Data set [17] is described as follows: Photorelease activity of the compound in aqueous solution at 30 uM measured upto 200 mins under 660nm 400mW LED light by UV-vis spectroscopy analysis. The note with it: buffer, 3.333 h.
Data set [18] can be described thus: Thermal stability of compound in DMSO-d6 at 37.5 degree C measured before 24 hrs by 1H NMR spectroscopy analysis. It counts as physicochemical. Put shortly:
as §3

Data set [19] can be described thus: Thermal stability of compound in DMSO-d6 at 37.5 degree C measured after 1 day by 1H NMR spectroscopy analysis relative to control. It counts as physicochemical. The note with it: 24 h. Put shortly:
as §3

The nature of data set [20]: Thermal stability of compound in DMSO-d6 at 37.5 degree C measured after 3 days by 1H NMR spectroscopy analysis relative to control. It counts as physicochemical. The note with it: 72 h; time 3 day. Put shortly: as §3

Active and inactive are the calls of the source. No cut-off for these calls is given here.

With `COCCOCCOCCOc1ccc(/C=C/C2=[N+]3C(=C(CO)c4c(C)cc(/C=C/c5ccc(OCCOCCOCCOC)cc5)n4[B-]3(F)F)C(C)=C2)cc1`, the Activity entry in the data set on AD293 [1] was “Non-toxic”; in data set [2], 0.554; in data set [3], 0.37%.

Regarding `COCCOCCOCCOc1ccc(/C=C/C2=[N+]3C(=C(CO)c4c(C)cc(/C=C/c5ccc(OCCOCCOCCOC)cc5)n4[B-]3(C)C)C(C)=C2)cc1`, the result (with RAW264.7 [4]; with RAW264.7 [5]; in data set [7]; in data set [8]; in data set [9]; in the data set on AD293 [11]) was inactive. The outcome in data set [12] was inactive. The values for the Activity result (in the data set on AD293 [1]; in [3]; with AD293 [13]) were “Non-toxic”, 2.2% and “Active; Showed Greater Effect Than Compound 3C”, respectively. Further, the Drug uptake result in [6] and in data set [10] was “Active” throughout.

For `CCOCc1nc2c(NC(=O)OCC3=C4C(C)=CC(/C=C/c5ccc(OCCOCCOCCOC)cc5)=[N+]4[B-](F)(F)n4c(/C=C/c5ccc(OCCOCCOCCOC)cc5)cc(C)c43)nc3ccccc3c2n1CC(C)(C)O`, the Activity result in the data set with AD293 [1] was “Non-toxic”; in data set [14], 11%; in data set [15], ~ 90%; in data set [2] it was 0.482; in data set [16], “Not_active”; in data set [17] it was “Active”. Besides, the Activity entry in data set [18] was “Not_active”; in data set [19] it was 7%; in data set [3], 0.33%; in data set [20], 15%.
